An excerpt weighted towards active compounds, which were near 3.7% of everything screened.
Kir21 inh: inhibitors of mouse Kir2.1 inward-rectifier potassium channel; B-score at 10 µM; P35561; 0.85% of 310,000 active; AID 1672; HEK293-Kir2.1, FluxOR thallium flux fluorescence; hits give low values;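 active = fluorescence ratio B-score at or below minus 3 SD of library scores, with starting-brightness B-score within 2 SD, cut at about -4.2 in these data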;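 note: channel flux triggered by added potassium and thallium sulfate stimulus; B-score of peak minus minimum fluorescence over baseline after thallium stimulus; more negative B-score means stronger Kir2.1 block with less thallium influx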
Target sequence (P35561 whole entry, looked up): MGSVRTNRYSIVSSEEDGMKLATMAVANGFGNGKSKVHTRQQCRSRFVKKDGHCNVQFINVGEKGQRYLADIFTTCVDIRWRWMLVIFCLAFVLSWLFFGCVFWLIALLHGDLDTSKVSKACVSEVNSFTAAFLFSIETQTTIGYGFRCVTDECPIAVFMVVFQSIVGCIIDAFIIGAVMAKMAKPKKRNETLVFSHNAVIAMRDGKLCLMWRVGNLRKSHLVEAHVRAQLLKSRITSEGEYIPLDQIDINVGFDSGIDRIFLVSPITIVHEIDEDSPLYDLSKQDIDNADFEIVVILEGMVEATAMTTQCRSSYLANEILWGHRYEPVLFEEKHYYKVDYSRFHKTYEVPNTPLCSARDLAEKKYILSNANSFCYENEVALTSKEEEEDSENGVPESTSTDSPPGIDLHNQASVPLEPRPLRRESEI
KCNQ1 block: blocks the human KCNQ1 potassium channel | CHO-K1 KCNQ1, FluxOR thallium flux fluorescence; hits give high values | 1.3% of 310,000 active | B-score at 10 µM;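 active = compounds whose thallium flux B-score, printed positive for inhibition, exceeds three library SD while starting fluorescence stays within three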;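 note: channel opened by potassium depolarization with thallium stimulus after 20 min compound exposure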
KCNK9 inh: inhibitors of human KCNK9 two-pore domain potassium channel; Q9NPC2; HEK293 KCNK9, FluxOR thallium flux fluorescence; hits give low values; B-score at 10 µM; 1.2% of 310,000 active; AID 488922;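 active = ratio B-score over 3 SD below the library mean, with starting fluorescence within 5 SD of its mean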;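 note: negative B-score means less thallium flux so channel inhibition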
KCNK3 inh: human KCNK3 channel inhibition, primary screen; CHO-KCNK3 thallium flux, FluxOR fluorescence; hits give low values; B-score at 10 µM; 0.84% of 340,000 active; AID 602410;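 active = B-score under library mean minus 4 SD, starting fluorescence ratio at most library mean plus 5 SD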;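 note: more negative B-score means stronger inhibition of thallium flux through KCNK3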
KCNQ1 pot: potentiates or activates the human KCNQ1 potassium channel; B-score at 10 µM; AID 2648; 0.35% of 310,000 active; CHO-K1 KCNQ1, thallium flux FluxOR fluorescence; hits give high values;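 active = fluorescence ratio B-score, a plate-corrected score, at least three library SD, with initial intensity B-score within 5 SD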
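Test system: CHO-K1 cells stably expressing KCNQ1 / Medium: assay buffer / Also added: depolarizing K+/Tl+ stimulus, K2SO4 and Tl2SO4 each 12.5 mM in 5x stock / Incubation: 90 min dye loading and 20 min compound exposure, both at room temperature / Signal: thallium influx via FluxOR fluorescence, kinetic imaging / Evaluation: B score of baseline-normalized fluorescence ratio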
hERG protect: hERG (human) protection from proarrhythmic block. Q12809. CHO-hERG, FluxOR thallium flux, dofetilide IC70 present. activation (rescue from dofetilide block), less the hit threshold, % at 10 µM. 0.51% of 310,000 active. AID 1511;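 active = activation above the mean of controls blocked by dofetilide plus 5 SD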;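 note: thallium influx through hERG after potassium depolarization seen as dye fluorescence rise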
KCNK9 block conf: human KCNK9 inhibitor confirmation. 43% of 4,900 active. inhibition, % at 10 µM. HEK293 KCNK9 cells, FluxOR thallium flux fluorescence. shares compounds with KCNK9 inh;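 active = thallium signal inhibited by more than 5 SD of the compound-free buffer control wells, on both duplicate plates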
Kir2-1 spec: mouse Kir2.1 off-target activity of KCNK9 modulators | shares compounds with KCNK9 inh | Kir2.1 cells, FluxOR thallium flux fluorescence | inhibition, % at 10 µM | 4% of 4,900 active | AID 492993;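 active = thallium signal drop more than 5 SD beyond the mean of the no-compound control wells, seen in both duplicate plates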;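 note: signal is fluorescence rise after thallium addition divided by baseline fluorescence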
KCNK9 uninduced: second check of KCNK9 modulator effects in non-induced HEK293 cells. shares compounds with KCNK9 inh. inhibition, % at 10 µM. FluxOR thallium flux. AID 492997. 40% of 4,900 active;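 active = thallium signal drop beyond 5 SD of the untreated control mean, on both duplicate plates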
Large screens that a line does not name were inactive (follow-up assays come after a bar, where shown).

CCOC(=O)Cn1c(S(=O)(=O)Cc2cccc(F)c2)nc(-c2ccccc2)c1-c1ccccc1	KCNK9 inh -11 | KCNK9 block conf 50% | Kir2-1 spec inactive | KCNK9 uninduced 30%
CCC1=C(OC(=O)N(CC)CC)N2C(=O)OC(=NCc3ccccc3)[C@]2(C)[C@H]2C1=CC[C@H]1C(=O)N(CC(=O)OC)C(=O)[C@H]12	none
Cc1ccccc1NC1=C(Cl)C(=O)N(C2CCCCC2)C1=O	none
O=C(CSc1nc2c(cnn2-c2ccccc2)c(=O)[nH]1)N1N=C(c2cccs2)CC1c1ccc(F)cc1 (centres undefined)	KCNK9 inh -14 | KCNK9 block conf inactive | Kir2-1 spec inactive | KCNK9 uninduced inactive
COc1ccccc1CNCc1cc(OC)c(OC)cc1OC	none
Cc1ccccc1OCC(=O)OCC(=O)Nc1ncc(Cl)c(C)c1Cl	none (no result: Kir21 inh, KCNQ1 block, KCNK9 inh, KCNQ1 pot, hERG protect)
O=C(Nc1ccccc1-c1nnc(SCc2ccccc2)o1)c1ccccc1	none | KCNK9 block conf inactive | Kir2-1 spec inactive | KCNK9 uninduced inactive
O=C(c1ccccc1)N1N=C(c2cccs2)CC1c1ccccc1O (centres undefined)	none
COc1ccc(NC(=O)CCOc2ccccc2F)cc1S(=O)(=O)N1CCCCC1	none (no result: Kir21 inh, KCNQ1 block, KCNK9 inh, KCNQ1 pot, hERG protect)
O=C1CCN(CCc2ccccc2)CCN1CCSc1ccc(Br)cc1	none | KCNK9 block conf inactive | Kir2-1 spec inactive | KCNK9 uninduced inactive
Cc1ccc(NC(=S)N2CCC(NC(=O)c3ccco3)CC2)cc1C	none
COc1ccc(/C=N/NC(=O)c2csc(-n3nc(C)cc3C(F)(F)F)n2)cc1	KCNK9 inh -10 | KCNK9 block conf inactive | Kir2-1 spec inactive | KCNK9 uninduced 26%
CCN(CC)C(=O)Cn1cc(C(=O)C(=O)N2CCN(C)CC2)c2ccccc21	none
COc1ccc(-n2cccc2C=O)cc1	none
COC(=O)C(Cc1ccccc1)NC(=O)CNS(=O)(=O)c1ccc(Br)cc1 (centres undefined)	none
CC(c1ccccc1)N(CC(=O)NC1CCCCC1)S(=O)(=O)c1cccc(C(F)(F)F)c1 (centres undefined)	KCNK9 inh -8.2 | KCNK9 block conf 49% | Kir2-1 spec inactive | KCNK9 uninduced 47%
CC(=O)C1=C(O)C(=O)N(c2ccc(O)cc2)C1c1ccc(Cl)cc1 (centres undefined)	none
O=C(CC(CC(=O)c1ccccc1)c1ccncc1)c1ccccc1	none (no result: Kir21 inh, KCNQ1 block, KCNK9 inh, KCNQ1 pot, hERG protect)
COc1ccccc1Nc1nnc(SCC(=O)NC2CC2)s1	none (no result: Kir21 inh, KCNQ1 block, KCNK9 inh, KCNQ1 pot, hERG protect)
COc1ccc(CC(=O)Nc2nc(-c3ccc(OC)c(OC)c3)cs2)cc1OC	none
CN(CC(=O)Nc1cccc(F)c1)CC(=O)Nc1ccccc1[N+](=O)[O-]	none
O=C(OCC#CCSc1nnc(-c2ccc(Br)cc2)o1)c1cccs1	KCNK9 inh -12 | KCNK9 block conf inactive | Kir2-1 spec inactive | KCNK9 uninduced 40%
Cc1oc(-c2cccs2)nc1CN1CCC(c2ccccc2)CC1	none | KCNK9 block conf inactive | Kir2-1 spec inactive | KCNK9 uninduced inactive
O=C(NNC(=S)NC1CCCCC1)c1ccccc1Br	none
O=C(NC1CCCC1)C(c1ccccn1)N(Cc1ccccc1F)C(=O)c1csnn1 (centres undefined)	none
CCOC(=O)COc1ccc(/C=C2/SC(=Nc3ccccc3)N(Cc3cccnc3)C2=O)cc1OC	none | KCNK9 block conf inactive | Kir2-1 spec inactive | KCNK9 uninduced inactive
Cc1cccc(C2(c3cccc(C)c3)OC(=O)c3ccccc32)c1	KCNK9 inh -19 | KCNK9 block conf 78% | Kir2-1 spec inactive | KCNK9 uninduced 43%
CCN(CC)c1nc2ccccc2nc1C(C#N)C(=O)NCCc1ccccc1 (centres undefined)	none

Screening data deposited in PubChem BioAssay by Johns Hopkins Ion Channel Center.
